pIC50: −log10 of the molar value. In brackets after ≈: the same amount, converted by molar mass.
Tests used:
[1] = test system: Pseudomonas aeruginosa; experiment: Antibacterial activity against Pseudomonas aeruginosa PAO1 harboring siderophore receptor piuA, pfeA and pirA mutant in Mueller-Hinton broth medium by CLSI broth microdilution method; format: functional
Method in brief: (§1)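 MIC by CLSI broth microdilution in standard Mueller Hinton broth. Tested against wild-type P. aeruginosa PAO1 and an isogenic panel lacking one or more siderophore receptors.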

[2] = test system: Pseudomonas aeruginosa; experiment: Ratio of MIC for Pseudomonas aeruginosa PAO1 harboring siderophore receptor fptA mutant to MIC for wild type Pseudomonas aeruginosa PAO1 in Mueller-Hinton broth medium by CLSI broth microdilution method; format: functional
Method in brief: (§2)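 Receptor-deficient PAO1 strain MIC divided by parent PAO1 MIC. Both MICs were obtained by CLSI broth microdilution in standard Mueller Hinton broth. A shift greater than 4× was taken to indicate that the deleted receptor(s) take part in drug uptake.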

[3] = test system: Pseudomonas aeruginosa; experiment: Antibacterial activity against Pseudomonas aeruginosa PAO1 harboring siderophore receptor piuA mutant in medium containing low-Fe by CLSI broth microdilution method; format: functional
Method in brief: (§3)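 MIC by CLSI broth microdilution in a modified Mueller Hinton broth depleted of iron to mimic the low-iron in vivo environment. Tested against PAO1 and isogenic strains lacking one or more siderophore receptors.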

[4] = test system: Pseudomonas aeruginosa; experiment: Antibacterial activity against Pseudomonas aeruginosa PAO1 harboring siderophore receptor piuA and fpvA double mutant in medium containing low-Fe by CLSI broth microdilution method; format: functional; method in brief: as §3
[5] = test system: Pseudomonas aeruginosa; experiment: Antibacterial activity against Pseudomonas aeruginosa PAO1 harboring siderophore receptor piuA and fptA double mutant in medium containing low-Fe by CLSI broth microdilution method; format: functional; method in brief: as §3
[6] = test system: Pseudomonas aeruginosa; experiment: Antibacterial activity against Pseudomonas aeruginosa PAO1 harboring siderophore receptor piuA and pirA double mutant in medium containing low-Fe by CLSI broth microdilution method; format: functional; method in brief: as §3
[7] = test system: Pseudomonas aeruginosa; experiment: Antibacterial activity against Pseudomonas aeruginosa PAO1 harboring siderophore receptor piuA, pfeA and pirA mutant in medium containing low-Fe by CLSI broth microdilution method; format: functional; method in brief: as §3
[8] = test system: Pseudomonas aeruginosa; experiment: Ratio of MIC for Pseudomonas aeruginosa PAO1 harboring siderophore receptor piuA mutant to MIC for wild type Pseudomonas aeruginosa PAO1 in medium containing low-Fe by CLSI broth microdilution method; format: functional
Method in brief: (§4)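 CLSI broth microdilution MICs in a modified Mueller-Hinton broth depleted of iron to mimic low in vivo iron. Tested against wild-type PAO1 and isogenic siderophore receptor knockout strains. Reported as the knockout-strain MIC divided by the PAO1 MIC in the same iron-depleted medium.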

[9] = test system: Pseudomonas aeruginosa; experiment: Ratio of MIC for Pseudomonas aeruginosa PAO1 harboring siderophore receptor pirA mutant to MIC for wild type Pseudomonas aeruginosa PAO1 in medium containing low-Fe by CLSI broth microdilution method; format: functional
Method in brief: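 Ratio of strain MIC to PAO1 MIC. Both MICs were obtained by CLSI broth microdilution in iron-depleted modified Mueller Hinton broth. A shift greater than 4× versus the parent was read as the deleted receptor(s) taking part in uptake.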

[10] = test system: Pseudomonas aeruginosa; experiment: Ratio of MIC for Pseudomonas aeruginosa PAO1 harboring siderophore receptor piuA and fpvA double mutant to MIC for wild type Pseudomonas aeruginosa PAO1 in medium containing low-Fe by CLSI broth microdilution method; format: functional; method in brief: as §4
[11] = test system: Pseudomonas aeruginosa; experiment: Ratio of MIC for Pseudomonas aeruginosa PAO1 harboring siderophore receptor piuA, pfeA and pirA mutant to MIC for wild type Pseudomonas aeruginosa PAO1 in medium containing low-Fe by CLSI broth microdilution method; format: functional; method in brief: as §4
[12] = test system: Pseudomonas aeruginosa; experiment: Ratio of MIC for Pseudomonas aeruginosa PAO1 harboring siderophore receptor fpvA mutant in MHB medium to MIC for Pseudomonas aeruginosa PAO1 harboring siderophore receptor fpvA mutant in medium containing low-Fe by CLSI broth microdilution method; format: functional
[13] = test system: Pseudomonas aeruginosa; experiment: Ratio of MIC for Pseudomonas aeruginosa PAO1 harboring siderophore receptor piuA and pfeA double mutant in MHB medium to MIC for Pseudomonas aeruginosa PAO1 harboring siderophore receptor piuA and pfeA double mutant in medium containing low-Fe by CLSI broth microdilution method; format: functional
[14] = test system: Pseudomonas aeruginosa; experiment: Ratio of MIC for Pseudomonas aeruginosa PAO1 harboring siderophore receptor piuA, pfeA and pirA mutant in MHB medium to MIC for harboring siderophore receptor piuA, pfeA and pirA mutant in medium containing low-Fe by CLSI broth microdilution method; format: functional
[15] = test system: Pseudomonas aeruginosa; experiment: Antibacterial activity against Pseudomonas aeruginosa PAO1 in medium containing aztreonam and low-Fe by CLSI broth microdilution method; format: functional
[16] = test system: Pseudomonas aeruginosa; experiment: Antibacterial activity against Pseudomonas aeruginosa PAO1 harboring siderophore receptor pirA mutant in medium containing aztreonam and low-Fe by CLSI broth microdilution method; format: functional
[17] = test system: Pseudomonas aeruginosa; experiment: Antibacterial activity against Pseudomonas aeruginosa PAO1 harboring siderophore receptor fpvA mutant in medium containing aztreonam and low-Fe by CLSI broth microdilution method; format: functional
[18] = test system: Pseudomonas aeruginosa; experiment: Antibacterial activity against Pseudomonas aeruginosa PAO1 harboring siderophore receptor pfeA mutant in medium containing aztreonam and low-Fe by CLSI broth microdilution method; format: functional
[19] = test system: Pseudomonas aeruginosa; experiment: Antibacterial activity against Pseudomonas aeruginosa PAO1 harboring siderophore receptor piuA and fpvA double mutant in medium containing aztreonam and low-Fe by CLSI broth microdilution method; format: functional
[20] = test system: Pseudomonas aeruginosa; experiment: Antibacterial activity against Pseudomonas aeruginosa PAO1 harboring siderophore receptor pirA and pfeA double mutant in medium containing aztreonam and low-Fe by CLSI broth microdilution method; format: functional
[21] = test system: Pseudomonas aeruginosa; experiment: Ratio of MIC for Pseudomonas aeruginosa PAO1 harboring siderophore receptor piuA and pirA double mutant to MIC for wild type Pseudomonas aeruginosa PAO1 in medium containing aztreonam and low-Fe by CLSI broth microdilution method; format: functional
[22] = test system: Pseudomonas aeruginosa; experiment: Ratio of MIC for Pseudomonas aeruginosa PAO1 harboring siderophore receptor pirA and pfeA double mutant to MIC for wild type Pseudomonas aeruginosa PAO1 in medium containing aztreonam and low-Fe by CLSI broth microdilution method; format: functional
[23] = test system: Pseudomonas aeruginosa; experiment: Ratio of MIC for Pseudomonas aeruginosa PAO1 harboring siderophore receptor piuA, pfeA and pirA mutant to MIC for wild type Pseudomonas aeruginosa PAO1 in medium containing aztreonam and low-Fe by CLSI broth microdilution method; format: functional
[24] = test system: Escherichia coli; experiment: Antibacterial activity against Escherichia coli DH5alpha by CLSI broth microdilution method; format: functional; details: DH5[alpha]
[25] = test system: Escherichia coli; experiment: Antibacterial activity against Escherichia coli DH5alpha expressing beta-lactamase SHV-12 by CLSI broth microdilution method; format: functional; details: DH5[alpha]
[26] = test system: Escherichia coli; experiment: Antibacterial activity against Escherichia coli DH5alpha expressing beta-lactamase TEM-1 by CLSI broth microdilution method; format: functional; details: DH5[alpha]
[27] = test system: Escherichia coli; experiment: Antibacterial activity against Escherichia coli DH5alpha expressing beta-lactamase TEM-24 by CLSI broth microdilution method; format: functional; details: DH5[alpha]
[28] = test system: Escherichia coli; experiment: Antibacterial activity against Escherichia coli DH5alpha expressing beta-lactamase VIM-2 by CLSI broth microdilution method; format: functional; details: DH5[alpha]
[29] = test system: Escherichia coli; experiment: Antibacterial activity against Escherichia coli DH5alpha expressing beta-lactamase KPC-3 by CLSI broth microdilution method; format: functional; details: DH5[alpha]
[30] = test system: Escherichia coli; experiment: Antibacterial activity against Escherichia coli EC-28 by CLSI broth microdilution method; format: functional
[31] = Displacement of fluorescent Bocillin FL from Pseudomonas aeruginosa PBP3
[32] = test system: Pseudomonas aeruginosa; experiment: Antibacterial activity against Pseudomonas aeruginosa PAO1 in Mueller-Hinton broth medium by CLSI broth microdilution method; format: functional; method in brief: as §1
[33] = test system: Pseudomonas aeruginosa; experiment: Ratio of MIC for Pseudomonas aeruginosa PAO1 harboring siderophore receptor pirA and pfeA double mutant to MIC for wild type Pseudomonas aeruginosa PAO1 in Mueller-Hinton broth medium by CLSI broth microdilution method; format: functional; method in brief: as §2
[34] = test system: Pseudomonas aeruginosa; experiment: Antibacterial activity against Pseudomonas aeruginosa PAO1 harboring siderophore receptor pirA mutant in Mueller-Hinton broth medium by CLSI broth microdilution method; format: functional; method in brief: as §1

## CC(C)(O/N=C(\C(=O)N[C@H]1CON(C2(C(=O)O)C[C@H](N3C(=O)c4cc(O)c(O)cc4C3=O)C(=O)O2)C1=O)c1csc(N)n1)C(=O)O (some centres undefined)
[1]
  MIC: 16 mg/L (≈ 24.1 µM)
[2]
  Ratio: 8
[3]
  MIC: 0.125 mg/L (≈ 0.189 µM)
[4]
  MIC: 0.25 mg/L (≈ 0.377 µM)
[5]
  MIC: 0.5 mg/L (≈ 0.755 µM)
[6]
  MIC: 0.25 mg/L (≈ 0.377 µM)
[7]
  MIC: 0.25 mg/L (≈ 0.377 µM)
[8]
  Ratio: >=4
[9]
  Ratio: 1
[10]
  Ratio: >=8
[11]
  Ratio: >=8
[12]
  Ratio: 512
[13]
  Ratio: 64
[14]
  Ratio: 64
[15]
  MIC: 4 mg/L (≈ 6.04 µM)
[16]
  MIC: 4 mg/L (≈ 6.04 µM)
[17]
  MIC: 2 mg/L (≈ 3.02 µM)
[18]
  MIC: 4 mg/L (≈ 6.04 µM)
[19]
  MIC: 4 mg/L (≈ 6.04 µM)
[20]
  MIC: 4 mg/L (≈ 6.04 µM)
[21]
  Ratio: 1
[22]
  Ratio: 1
[23]
  Ratio: 1
[24]
  MIC: 0.03 mg/L (≈ 0.0453 µM)
[25]
  MIC: 0.015 mg/L (≈ 0.0226 µM)
[26]
  MIC: 0.06 mg/L (≈ 0.0906 µM)
[27]
  MIC: 0.06 mg/L (≈ 0.0906 µM)
[28]
  MIC: 0.015 mg/L (≈ 0.0226 µM)
[29]
  MIC: 0.03 mg/L (≈ 0.0453 µM)
[30]
  MIC: 0.25 mg/L (≈ 0.377 µM)
[31]
  pIC50: 7.34
[32]
  MIC: 0.5 mg/L (≈ 0.755 µM)
[33]
  Ratio: 1
[34]
  MIC: 0.5 mg/L (≈ 0.755 µM)
